Legend:
[1] = Oral bioavailability in Sprague-Dawley rat; assay type: ADME, organism-based; conditions: in vivo
[2] = molecular target: Cannabinoid receptor 1 (Homo sapiens) (UniProt P21554); test: Binding affinity to human CB1 receptor at 10 uM by radioligand binding assay relative to control
[3] = Tmax in po dosed Sprague-Dawley rat; assay type: ADME, organism-based; conditions: in vivo
[4] = Elimination half life in Sprague-Dawley rat at 1 mg/kg, iv; assay type: ADME, organism-based; design: dose 1 mg/kg, route intravenous; conditions: in vivo, read-out: beta t1/2 (converted)
Cytochrome P450 3A4 = Cytochrome P450 3A4 (Homo sapiens, UniProt P08684); test: Inhibition of CYP3A4 in human liver microsomes using midazolam as substrate preincubated for 15 mins followed by NADPH addition measured after 8 mins by LC/MS/MS analysis; assay type: ADME
[5] = Ratio of brain to plasma partition coefficient in Sprague-Dawley rat at 10 mg/kg, po measured at 1 hr; assay type: ADME, organism-based; design: dose 10 mg/kg, route oral
Procedure, shortened: (§1)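 Oral CNS distribution study in male Sprague-Dawley rats (n=2), 10 mg/kg; brain and plasma sampled one hour post-dose. Total (Kp) and unbound (Kp,uu) brain-plasma partition coefficients calculated, with unbound fractions from plasma and brain homogenate binding.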

Plasma [6] = test: Fraction unbound in Sprague-Dawley rat plasma at 5 uM after 4 hrs by equilibrium dialysis method; assay type: ADME, cell-free
Procedure, shortened: (§2)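 Fraction unbound determined in plasma from rat, cynomolgus monkey and human.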

[7] = molecular target: T1, Muscarinic acetylcholine receptor M1 (Rattus norvegicus, UniProt P08482); test: Negative allosteric modulation of rat muscarinic acetylcholine receptor M1 expressed in CHO cells assessed as inhibition of acetylcholine-induced calcium mobilization incubated for 150 secs prior to acetylcholine induction by Fluo-4 AM staining-based fluorescence assay; assay type: functional, cell-based
T1 sequence (P08482 whole entry): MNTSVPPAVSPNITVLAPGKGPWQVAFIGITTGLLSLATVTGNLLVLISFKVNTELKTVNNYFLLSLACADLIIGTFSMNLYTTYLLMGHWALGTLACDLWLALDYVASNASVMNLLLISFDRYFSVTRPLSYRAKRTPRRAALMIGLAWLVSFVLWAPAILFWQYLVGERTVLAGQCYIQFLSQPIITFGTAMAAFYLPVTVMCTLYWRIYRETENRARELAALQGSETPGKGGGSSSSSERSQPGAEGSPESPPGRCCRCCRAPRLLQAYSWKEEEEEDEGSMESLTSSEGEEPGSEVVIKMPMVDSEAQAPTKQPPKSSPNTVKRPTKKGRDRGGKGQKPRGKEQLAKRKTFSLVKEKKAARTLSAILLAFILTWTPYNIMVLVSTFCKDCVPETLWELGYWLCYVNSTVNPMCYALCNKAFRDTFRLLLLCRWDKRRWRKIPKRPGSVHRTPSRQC

[8] = Cmax in po dosed Sprague-Dawley rat; assay type: ADME, organism-based; design: route oral; conditions: in vivo
Cynomolgus monkey [9] = test: Elimination half life in cynomolgus monkey at 1 mg/kg, iv; assay type: ADME, organism-based, Macaca fascicularis; design: dose 1 mg/kg, route intravenous; conditions: in vivo
Rattus norvegicus = test: Volume of distribution at steady state in Sprague-Dawley rat at 1 mg/kg, iv; assay type: ADME, organism-based; design: dose 1 mg/kg, route intravenous; conditions: in vivo
Plasma [10] = test: Fraction unbound in human plasma at 5 uM after 4 hrs by equilibrium dialysis method; assay type: ADME, cell-free; procedure, shortened: as §2
[11] = Ratio of unbound brain to plasma partition coefficient in Sprague-Dawley rat at 10 mg/kg, po measured at 1 hr; assay type: ADME, organism-based; design: dose 10 mg/kg, route oral; procedure, shortened: as §1
Cytochrome P450 2C9 = Cytochrome P450 2C9 (Homo sapiens, UniProt P11712); test: Inhibition of CYP2C9 in human liver microsomes using diclofenac as substrate preincubated for 15 mins followed by NADPH addition measured after 8 mins by LC/MS/MS analysis; assay type: ADME
Cynomolgus monkey [12] = test: Volume of distribution at steady state in cynomolgus monkey at 1 mg/kg, iv; assay type: ADME, organism-based, Macaca fascicularis; design: dose 1 mg/kg, route intravenous; conditions: in vivo
Cytochrome P450 2D6 = Cytochrome P450 2D6 (Homo sapiens, UniProt P10635); test: Inhibition of CYP2D6 in human liver microsomes using dextromethorphan as substrate preincubated for 15 mins followed by NADPH addition measured after 8 mins by LC/MS/MS analysis; assay type: ADME
[13] = Plasma clearance in Sprague-Dawley rat at 1 mg/kg, iv; assay type: ADME, organism-based; design: dose 1 mg/kg, route intravenous
Plasma [14] = test: Fraction unbound in cynomolgus monkey plasma at 5 uM after 4 hrs by equilibrium dialysis method; assay type: ADME, cell-free, Macaca fascicularis; procedure, shortened: as §2
[15] = molecular target: T2, Muscarinic acetylcholine receptor M5 (Homo sapiens, UniProt P08912); test: Negative allosteric modulation of human muscarinic acetylcholine receptor M5 expressed in CHO cells assessed as inhibition of acetylcholine-induced calcium mobilization incubated for 150 secs prior to acetylcholine induction by Fluo-4 AM staining-based fluorescence assay; assay type: functional, cell-based
T2 sequence (P08912 whole entry): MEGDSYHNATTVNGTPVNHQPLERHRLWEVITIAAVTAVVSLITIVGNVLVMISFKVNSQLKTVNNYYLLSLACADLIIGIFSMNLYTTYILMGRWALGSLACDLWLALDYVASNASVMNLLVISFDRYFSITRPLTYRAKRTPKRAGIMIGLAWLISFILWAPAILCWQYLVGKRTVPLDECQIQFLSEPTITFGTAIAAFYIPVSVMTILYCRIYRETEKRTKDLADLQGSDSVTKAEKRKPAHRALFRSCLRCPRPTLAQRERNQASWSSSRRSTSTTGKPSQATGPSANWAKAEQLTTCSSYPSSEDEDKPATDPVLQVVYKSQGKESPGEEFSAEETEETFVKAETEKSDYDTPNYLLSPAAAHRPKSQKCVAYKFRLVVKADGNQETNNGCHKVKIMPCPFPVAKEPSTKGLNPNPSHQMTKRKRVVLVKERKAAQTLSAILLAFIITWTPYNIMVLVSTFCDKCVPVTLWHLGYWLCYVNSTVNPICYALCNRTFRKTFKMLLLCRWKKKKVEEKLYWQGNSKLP

[16] = molecular target: T3, Muscarinic acetylcholine receptor M5 (Rattus norvegicus, UniProt P08911); test: Negative allosteric modulation of rat muscarinic acetylcholine receptor M5 expressed in CHO cells assessed as inhibition of acetylcholine-induced calcium mobilization incubated for 150 secs prior to acetylcholine induction by Fluo-4 AM staining-based fluorescence assay; assay type: functional, cell-based
T3 sequence (P08911 whole entry): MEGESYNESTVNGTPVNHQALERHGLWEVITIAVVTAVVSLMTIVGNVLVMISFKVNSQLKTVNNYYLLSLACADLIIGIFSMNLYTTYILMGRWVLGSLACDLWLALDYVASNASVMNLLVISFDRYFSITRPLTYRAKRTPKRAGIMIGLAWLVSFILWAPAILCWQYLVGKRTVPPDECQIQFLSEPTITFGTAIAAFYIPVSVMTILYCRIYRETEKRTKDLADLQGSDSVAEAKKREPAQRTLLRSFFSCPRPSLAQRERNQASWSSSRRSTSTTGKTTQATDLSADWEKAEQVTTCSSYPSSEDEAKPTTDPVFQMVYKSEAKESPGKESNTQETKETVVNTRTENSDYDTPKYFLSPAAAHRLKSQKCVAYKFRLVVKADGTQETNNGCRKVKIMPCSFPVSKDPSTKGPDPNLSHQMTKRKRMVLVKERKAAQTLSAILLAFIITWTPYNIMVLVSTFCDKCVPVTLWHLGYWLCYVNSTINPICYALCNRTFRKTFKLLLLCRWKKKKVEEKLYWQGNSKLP

[17] = molecular target: T4, Muscarinic acetylcholine receptor M5 (Homo sapiens) (UniProt P08912); test: Negative allosteric modulation of human muscarinic acetylcholine receptor M5 expressed in CHO cells assessed as reduction of acetylcholine-induced calcium mobilization at 10 uM incubated for 150 secs prior to acetylcholine induction by Fluo-4 AM staining-based fluorescence assay relative to control; assay type: functional, cell-based; design: scale not given: the % may be the effect or the level left
T4 sequence (whole entry): T2 sequence (P08912 whole entry)

Sequence of Cannabinoid receptor 1 (Homo sapiens) (P21554 whole entry): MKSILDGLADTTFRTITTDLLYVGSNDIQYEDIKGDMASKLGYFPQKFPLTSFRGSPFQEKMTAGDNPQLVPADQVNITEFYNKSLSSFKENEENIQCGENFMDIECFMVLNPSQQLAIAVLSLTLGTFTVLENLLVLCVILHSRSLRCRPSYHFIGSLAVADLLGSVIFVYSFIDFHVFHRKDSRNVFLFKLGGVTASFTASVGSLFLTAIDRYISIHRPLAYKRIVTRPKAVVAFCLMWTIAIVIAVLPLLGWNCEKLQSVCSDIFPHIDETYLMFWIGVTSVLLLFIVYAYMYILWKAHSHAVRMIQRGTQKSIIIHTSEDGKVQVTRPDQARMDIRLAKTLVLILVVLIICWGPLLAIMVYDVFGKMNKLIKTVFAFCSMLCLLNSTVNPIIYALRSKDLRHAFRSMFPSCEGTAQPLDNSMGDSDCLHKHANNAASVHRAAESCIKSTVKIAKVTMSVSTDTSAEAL
Sequence of Cytochrome P450 2D6 (P10635 whole entry): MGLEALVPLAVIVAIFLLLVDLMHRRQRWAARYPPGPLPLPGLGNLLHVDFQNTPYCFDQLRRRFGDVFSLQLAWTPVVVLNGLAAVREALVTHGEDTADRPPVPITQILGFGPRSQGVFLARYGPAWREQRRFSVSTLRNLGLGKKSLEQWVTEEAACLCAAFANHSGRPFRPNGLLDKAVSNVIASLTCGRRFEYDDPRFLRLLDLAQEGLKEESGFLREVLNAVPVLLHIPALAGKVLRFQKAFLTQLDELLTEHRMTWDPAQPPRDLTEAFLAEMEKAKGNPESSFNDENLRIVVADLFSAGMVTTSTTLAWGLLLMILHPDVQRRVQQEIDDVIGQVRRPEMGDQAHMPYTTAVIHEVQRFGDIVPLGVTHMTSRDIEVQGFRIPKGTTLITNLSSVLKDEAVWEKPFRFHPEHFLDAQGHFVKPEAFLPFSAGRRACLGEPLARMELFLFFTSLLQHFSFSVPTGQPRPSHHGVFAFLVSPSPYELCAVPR
Sequence of Cytochrome P450 2C9 (P11712 whole entry): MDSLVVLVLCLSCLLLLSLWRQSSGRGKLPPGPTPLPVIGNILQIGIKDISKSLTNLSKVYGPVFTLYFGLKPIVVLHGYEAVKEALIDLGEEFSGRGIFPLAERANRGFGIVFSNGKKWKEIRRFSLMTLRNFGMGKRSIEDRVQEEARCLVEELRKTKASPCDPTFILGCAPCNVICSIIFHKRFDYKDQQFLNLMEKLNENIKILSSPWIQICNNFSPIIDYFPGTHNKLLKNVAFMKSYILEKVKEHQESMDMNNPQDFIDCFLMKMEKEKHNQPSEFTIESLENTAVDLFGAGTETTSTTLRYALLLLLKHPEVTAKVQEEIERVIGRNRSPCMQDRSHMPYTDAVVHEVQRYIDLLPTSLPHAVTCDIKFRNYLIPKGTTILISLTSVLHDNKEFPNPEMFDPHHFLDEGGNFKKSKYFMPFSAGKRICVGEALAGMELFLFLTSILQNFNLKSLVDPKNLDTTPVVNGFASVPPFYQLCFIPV
Sequence of Cytochrome P450 3A4 (P08684 whole entry): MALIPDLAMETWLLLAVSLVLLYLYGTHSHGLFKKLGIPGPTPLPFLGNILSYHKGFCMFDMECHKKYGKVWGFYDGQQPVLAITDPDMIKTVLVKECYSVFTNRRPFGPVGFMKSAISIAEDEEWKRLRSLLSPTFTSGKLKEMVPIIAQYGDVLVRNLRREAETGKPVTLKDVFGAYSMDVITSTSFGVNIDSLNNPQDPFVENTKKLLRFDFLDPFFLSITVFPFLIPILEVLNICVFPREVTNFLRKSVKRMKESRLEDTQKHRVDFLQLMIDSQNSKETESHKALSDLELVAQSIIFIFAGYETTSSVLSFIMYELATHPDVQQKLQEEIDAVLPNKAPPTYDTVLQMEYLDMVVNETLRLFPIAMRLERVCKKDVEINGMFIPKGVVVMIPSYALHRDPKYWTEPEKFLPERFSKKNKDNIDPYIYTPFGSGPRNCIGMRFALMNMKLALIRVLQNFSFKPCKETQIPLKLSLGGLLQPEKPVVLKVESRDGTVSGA

Structure (SMILES): O=C(c1ccc(F)c(F)c1)N1CCN2C(=O)c3ccccc3[C@@]12c1ccc(Cl)cc1
- bioavailability [1]: 80%
- inhibition [2]: 66%
- Tmax [3]: 7 h
- half-life [4]: 80 h
- IC50 (Cytochrome P450 3A4): 16 µM
- BPR [5]: 1.8
- Fu (Plasma [6]): 0.029
- IC50 [7]: > 30 µM
- Cmax [8]: 1400 nM
- beta t1/2 (Cynomolgus monkey [9]): 10 h
- Vdss (Rattus norvegicus): 16 L/kg
- Fu (Plasma [10]): 0.013
- K(p,uu,brain) [11]: 0.2
- IC50 (Cytochrome P450 2C9): 7.4 µM
- Vdss (Cynomolgus monkey [12]): 1.9 L/kg
- IC50 (Cytochrome P450 2D6): 26 µM
- clearance [13]: 2.5 mL/min/kg
- Fu (Plasma [14]): 0.001

Structure (SMILES): O=C(c1ccc(F)c(F)c1)N1CCN2C(=O)c3ccccc3C12c1ccccc1 (configuration not stated)
- IC50 [15]: 1.05 µM
- IC50 [16]: 2.1 µM
- IC50 [7]: > 30 µM
- Activity [17]: 0%

— ChEMBL document CHEMBL3102750 (J Med Chem, 2013)
